Measurements collected from several papers.
Each line is one published result; the experiments were not run side by side.
Target: Bone morphogenetic protein receptor type-1A (BMPR1A, Homo sapiens, UniProt P36894)

| Structure (SMILES) | assay | conditions | remaining binding [%] |
| --- | --- | --- | --- |
| FC(F)(F)Oc1cccc(-c2cnc3ccc(-c4ccncc4)nn23)c1 | cell-free assay, competition with immobilised ligand | 5 µM | 81 |
| O=C(Nc1c[nH]nc1C(=O)NC1CCNCC1)c1cc(F)cc(F)c1 | binding, competition with immobilised ligand | 1 µM | 89 |
| C[C@H]1CCN(c2nccc(-c3cnn4ncccc34)n2)C1 | binding | 1 µM | 68 |
| C[C@@]1(Cc2ccc(C#N)cc2)C(=O)N(c2cc(Cl)cc(Cl)c2)c2ncc(C(=O)NC3(c4nc(C5CCC5)no4)CC3)n21 | binding, competition with immobilised ligand | 1 µM | 100 |
| O=C(c1ccc(Nc2ncc(Cl)c(-c3ccc(Cl)s3)n2)cc1)N1CCC(N2CCCC2)CC1 | binding, competition with immobilised ligand | 1 µM | 59 |
| COc1cccc(CNC(=O)c2nc3scc(COCc4ccc(C(=O)O)cc4)c3c(=O)[nH]2)c1 | cell-free assay, competition with immobilised ligand | 1 µM | 100 |
| Nc1ncc2c(n1)-c1c([nH]c3ccc(C#CC4CC4)cc13)CCCC2 | binding, competition with immobilised ligand | 1 µM | 95 |
| c1cnn2ncc(-c3ccnc(N4CCC45COC5)n3)c2c1 | binding | 1 µM | 88 |
| O=C(c1ccc(Nc2ncc(Cl)c(-c3cc4ccccc4s3)n2)cc1)N1CCC(N2CCCC2)CC1 | binding, competition with immobilised ligand | 1 µM | 60 |
| CN(c1ccnc(CNc2nc(Nc3ccc4c(c3)CC(=O)N4)ncc2C(F)(F)F)n1)S(C)(=O)=O | binding, competition with immobilised ligand | 1 µM | 89 |
| N[C@@H]1CCN(c2nccc(-c3cnn4ncccc34)n2)C1 | binding | 1 µM | 100 |
| O=C(NS(=O)(=O)c1ccc(NCC2CCOCC2)c([N+](=O)[O-])c1)c1ccc(N2CCN(Cc3ccc(C(F)(F)F)cc3-c3ccc(Cl)cc3)CC2)cc1Oc1cnc2[nH]ccc2c1 | cell-free assay, competition with immobilised ligand | 1 µM | 81 |
| Cc1cnn2ncc(-c3ccnc(N(C)C)n3)c2c1 | binding | 1 µM | 100 |
| FC(F)(F)c1ccc2c(c1)nc(-c1cccnc1)n2C1CC1 | cell-free assay, competition with immobilised ligand | 1 µM | 93 |
| O=C(NCCCN1CCOCC1)c1ccc(Nc2ncc(Cl)c(-c3ccc(Cl)s3)n2)cc1 | binding, competition with immobilised ligand | 1 µM | 86 |
| COc1ncc2cc3ccccc3nc2c1C#N | binding, competition with immobilised ligand | 5 µM | 94 |
| CN(C)c1nccc(-c2cnn3ncccc23)n1 | binding | 1 µM | 81 |
| CNC(=O)[C@@H]1CC[C@@H](n2c(-c3ccc4cnccc4c3)nc3ccc(C(=O)NCc4cccc(C(N)=O)c4)cc32)C1 | binding, competition with immobilised ligand | 1 µM | 92 |
| CC1=C(C#N)[C@@H](c2ccc3[nH]nc(C)c3c2)C(C#N)=C(c2ccc(Cl)cc2)N1 | binding, competition with immobilised ligand | 1 µM | 98.6 |
| c1cncc(-c2cccc(Nc3nccc(NC4CCCCC4)n3)c2)c1 | binding, competition with immobilised ligand | 10 µM | 73 |
